Screens deposited in PubChem by several laboratories.
An excerpt weighted towards active compounds, which were near 2% of everything screened.
CRFR2-BP ag – agonists of CRF-BP/CRF-R2 complex, primary screen, cell-based, HEK293, calcium dye fluorescence, uHTS; calcium dye fluorescence (FLIPR); percent of saturating CRF peptide response; hit rate 0.46% among 350,000; CRF-binding protein / CRF receptor 2 complex (human); AID 588473, 2011; activation, % at 13.2 µM;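 active = activation of at least 50%, plus an integration ratio under a set limit after plate pattern correction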
zfTRPN1 agonist – zebrafish TRPN1 channel agonists, primary screen, cell-based, HEK293, calcium fluorescence; transient receptor potential cation channel N1 (TRPN1/NompC), Danio rerio; HEK293 zebrafish TRPN1-YFP, Fluo-8 calcium fluorescence; 100% = response to 87 µM carbachol; activation, % at 3 µM; hit rate 0.18% among 220,000; AID 1424, 2008;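 active = activation above its plate's cutoff, the mean activation of test wells on that plate plus 3 SD, cut at about 19% in these data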
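Material – zebrafish TRPN1-YFP in HEK293 cells · Doses – 3 µM single point · Schedule – dye 1 h 37 °C plus 30 min RT · Signal – Fluo-8 calcium fluorescence, excitation 470-495 nm, emission 515-575 nm · Read-out – % activation versus carbachol response · Control set – carbachol high, DMSO low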
GPR7 antagonist – GPR7 receptor antagonists, primary screen, cell-based, fluorescence, single concentration. Neuropeptides B/W receptor type 1 (Homo sapiens), P48145. GPR7-expressing cells, fluorescence antagonist assay. inhibition, % at 4.4 µM. hit rate 1.1% among 290,000; in the data active = inhibition above about 16%, passing the limit was not always enough;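 also: cells stimulated with the agonist NPW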
Target sequence (P48145 whole entry, looked up): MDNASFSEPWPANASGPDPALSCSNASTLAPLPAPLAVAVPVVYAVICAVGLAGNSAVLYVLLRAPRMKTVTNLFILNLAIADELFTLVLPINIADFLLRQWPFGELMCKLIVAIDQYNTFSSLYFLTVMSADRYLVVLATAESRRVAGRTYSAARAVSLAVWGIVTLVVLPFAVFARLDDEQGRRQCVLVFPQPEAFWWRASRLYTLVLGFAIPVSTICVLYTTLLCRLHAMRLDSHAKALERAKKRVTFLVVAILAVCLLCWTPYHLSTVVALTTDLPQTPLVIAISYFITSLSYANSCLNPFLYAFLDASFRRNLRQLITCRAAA
TRPML3 ag – human TRPML3 channel agonists, primary screen, cell-based, HEK293 TRPML3-YFP, Fluo-8 calcium fluorescence, 3 µM; hit rate 0.29% among 220,000; Mucolipin-3 (Homo sapiens), Q8TDD5; 100% = the carbachol control signal; activation, % at 3 µM;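 active = activation above its plate's cutoff, the mean activation of the plate's test wells plus 3 SD, cut at about 12% in these data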
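Material: TRPML3-YFP stable HEK293 cells | Dosing: One concentration, 3 µM nominal, 0.3% DMSO | Timing: 125 s total fluorescence read per well | Technique: Fluo-8 calcium dye fluorescence, ex 470-495, em 515-575 nm | Measure: Percent activation from peak-to-basal fluorescence ratio, scaled between DMSO and carbachol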
CRFR2-BP antag – antagonists of CRF-BP/CRF-R2 complex, primary screen, cell-based, HEK293, calcium dye fluorescence, uHTS | CRF-induced calcium fluorescence | inhibition, % at 11.8 µM | hit rate 0.59% among 350,000;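 active = inhibition of the ligand-induced calcium signal above about 50% at the single tested concentration, limit read from the data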
A number is an active result; 0 = inactive; - = not tested or not shown.

SMILES | CRFR2-BP ag | zfTRPN1 agonist | GPR7 antagonist | TRPML3 ag | CRFR2-BP antag
O=[N+]([O-])c1cc(/C=N/N/C(=N/c2ccccn2)c2ccccn2)ccc1O | 66 | 0 | 0 | 0 | 64
O=C(C1=COCCO1)N1CCN(S(=O)(=O)c2cccc(F)c2)CC1 | 0 | - | - | - | 0
O=C1N/C(=N\S(=O)(=O)Cc2ccccc2)S/C1=C/c1cc([N+](=O)[O-])ccc1O | 104 | 64 | 18 | 31 | 0
OCC1OC(c2ccc(OCc3ccccc3)cc2OCc2ccccc2)C(O)C1O (configuration not stated) | 0 | - | - | - | 0
CCCCC(CC)C(=O)Nc1cc(C(=O)NCCC)ccc1N1CCC2(CC1)CC(c1ccccc1)=NO2 (configuration not stated) | 0 | - | 0 | - | 0
COc1ccc(C2=NNC(c3ccco3)=Nc3ccc(F)cc32)cc1 | 0 | 0 | 0 | 0 | 53.7
CN(C)c1cccc(C(=O)N(C)C2CCCN(Cc3ccccc3F)C2)c1 (configuration not stated) | 0 | - | 0 | - | 0
O=c1cc(-c2ccccc2)nc2c(-c3ccccc3)c(C(F)(F)F)[nH]n12 | 0 | 0 | 0 | 0 | 54
COc1ccc(-c2ccc(CN3C(C)C(=O)N(Cc4cn(Cc5ccco5)nn4)CCS3(=O)=O)cc2)cc1 (configuration not stated) | 0 | - | - | - | 69
CCOc1ccccc1NC(=O)CCc1nnc2ccc(N3CCC(C)CC3)nn12 | 0 | - | 0 | - | 69
O=[N+]([O-])c1cccc(/C=N/Nc2nc(NCc3ccccc3)nc(N3CCOCC3)n2)c1O | 68.5 | 0 | 0 | 0 | 0
Cc1nonc1OCCNc1ccc([N+](=O)[O-])cc1 | 0 | 0 | 0 | 0 | 0
COc1ccc(Nc2c(-c3ccc(C)cc3)nc3cnccn23)cc1 | 0 | 0 | 16.6 | 0 | 0
N=c1n(CCN2CCCCC2)c2ccccc2n1CC(O)c1ccc(Cl)c(Cl)c1 (configuration not stated) | 0 | 0 | 36.2 | 0 | 0
COc1cc(/C=C(\C#N)C(=O)NCCc2ccccc2)cc(OC)c1O | 67 | 0 | 0 | 0 | 0
COc1ccccc1NC(=O)C1CCN(S(=O)(=O)c2cccs2)CC1 | 0 | - | - | - | 0
NC(=O)COC(=O)C1CSC2(c3ccc(F)cc3)CCC(=O)N12 (configuration not stated) | 0 | - | 0 | - | 0
Cc1ccc(NC(=O)c2cccc(S(=O)(=O)N3CCN(c4ccc(F)cc4)CC3)c2)nc1 | 0 | - | 0 | - | 0
CC(OC(=O)c1ccccc1)C(=O)NCc1ccco1 (configuration not stated) | 0 | - | - | - | 0
N#CC1=C(N)C2=C(N3CCCCC3)CCCC2C1(C#N)C#N (configuration not stated) | 0 | 0 | 0 | 0 | 0
CCOc1ccc2nc(N(Cc3ccccc3)C(=O)CCNC(C)=O)sc2c1 | 0 | - | 0 | - | 0
COCCNC(=O)CN(c1ccc(F)cc1)S(=O)(=O)c1ccc2c(c1)OCCO2 | 0 | - | 0 | - | 0
COC(=O)c1cc(C#N)c(NCc2ccccc2)nc1C | 0 | 0 | 0 | 0 | 53.8
COc1cc(/C=C/C(=O)CC(=O)/C=C/c2ccc(O)c(OC)c2)ccc1O | 214 | 0 | 0 | 0 | 0
CCOC(=O)c1c(-c2ccc(OC)cc2)csc1NC(=O)CNCc1ccco1 | 0 | 0 | 0 | 0 | 78.4
SMILES | CRFR2-BP ag | zfTRPN1 agonist | GPR7 antagonist | TRPML3 ag | CRFR2-BP antag
Cc1cc(S(=O)(=O)NCCCN2CCOCC2)ccc1Br | 0 | - | - | - | 0
COc1ccc(CCn2c(=O)c3cccnc3n(Cc3cccc([N+](=O)[O-])c3)c2=O)cc1OC | 0 | 0 | 0 | 0 | 52.0
COc1ccc(-c2noc(-c3ccccc3C(=O)Nc3cccnc3)n2)cc1OC | 0 | 0 | 0 | 0 | 0
CC(O)C(NS(=O)(=O)c1ccc(Cl)cc1)C(=O)OCC(=O)Nc1cccnc1Cl (configuration not stated) | 0 | 0 | 25 | 0 | 0
CCSc1nsc(NC(=O)Nc2ccccc2F)n1 | 0 | - | 0 | - | 0
O=c1oc2cc(O)ccc2cc1-c1nc2c(s1)CCc1ccccc1-2 | 279 | 25 | 0 | 0 | 0
O=C(Nc1cc(S(=O)(=O)N2CCCCC2)ccc1O)c1ccccc1NS(=O)(=O)c1ccc(F)c(F)c1 | 111.2 | 0 | 0 | 0 | 81.4
O=C(CN1C(=O)C2C3C=CC(C3)C2C1=O)OCC(=O)c1ccc(Br)cc1 (configuration not stated) | 0 | - | 0 | - | 0
CC(C)(C)OC(=O)N(Cc1ccccc1)Cc1ccc(OCc2cccc(NC(=O)C3CC3)c2)cc1 | 0 | - | - | - | 0
O=C(Nc1cccc(F)c1)c1cc(S(=O)(=O)N2CCOCC2)ccc1N1CCCC1 | 66.2 | - | - | - | 0
O=C(CCn1nnc2ccccc21)N1CCN(c2ccccc2)CC1 | 0 | 0 | 0 | 0 | 94.7
CN(C)S(=O)(=O)c1ccc2c(c1)/C(=C/c1cc3c([nH]1)CCCC3)C(=O)N2 | 122.1 | - | - | - | 0
COC(=O)CSc1nnc(-c2ccc(S(=O)(=O)NCc3ccccc3Cl)cc2)o1 | 0 | 0 | 0 | 0 | 0
CC1C(=O)C(C)C(c2ccccc2)N(N=O)C1c1ccccc1 (configuration not stated) | 0 | - | - | - | 0
CC(C)OC(=O)c1c2c(n3ccccc13)C(=O)c1ccccc1C2=O | 182 | 0 | 0 | 0 | 0
Cc1ccc(S(=O)(=O)O/N=C2\CCCc3ccccc32)cc1 | 0 | 0 | 0 | 0 | 0
O=C(Nc1nc(-c2cccc3ccccc23)cs1)c1ccc2c(c1)S(=O)(=O)c1ccccc1C2=O | 0 | 0 | 0 | 0 | 0
CCN1CCN(Cc2c(O)ccc3c2O/C(=C\C=C\c2ccccc2OC)C3=O)CC1 | 74 | 0 | 0 | 0 | 0
COc1ccc(S(=O)(=O)Nc2ccc3c(c2)C(=O)N([C@H](C)CO)C[C@H](C)[C@@H](CN(C)C(=O)Nc2c(C)noc2C)OCCCC[C@H](C)O3)cc1 | 0 | - | - | - | 0
O=C(CCCOc1ccc(Cl)cc1)Nc1cccc(C(=O)O)c1 | 0 | 0 | 0 | 0 | 84
COC(=O)C1=CN(Cc2ccc(OC)cc2)C=C(C(=O)OC)C1c1cccs1 | 0 | 0 | 0 | 0 | 111
COc1cccc(-c2cc(C(=O)O)c3cc4ccccc4cc3n2)c1OC | 0 | - | - | - | 0
COc1ccc(OC)c(NC(=O)c2cccc3c2C(=O)N(C2CCCCC2)C3)c1 | 0 | - | 0 | - | 0
O=C(NCc1cn2ccccc2n1)C1CCC(=O)N(Cc2ccccc2F)C1 (configuration not stated) | 0 | - | 0 | - | 61.3
CC12CN(C(=O)c3ccc([N+](=O)[O-])cc3)CC(C)(CN(C(=O)c3ccc([N+](=O)[O-])cc3)C1)C2=O | 0 | 0 | 0 | 0 | 0
SMILES | CRFR2-BP ag | zfTRPN1 agonist | GPR7 antagonist | TRPML3 ag | CRFR2-BP antag
Cc1cc(Nc2ccc3c(c2)OCCO3)n2ncnc2n1 | 0 | 0 | 17 | 0 | 0
O=S(=O)(c1ccccc1)c1cnn(-c2ccccc2)c1-c1ccc(F)cc1 | 0 | 0 | 0 | 0 | 51.3
Cc1noc(C)c1S(=O)(=O)N1CCC(C(=O)N2CCN(c3ccc(F)cc3)CC2)CC1 | 0 | 0 | 0 | 0 | 60.4
COc1ccccc1C(=O)C1CCCN(C(=O)c2ccc(Cl)cc2)C1 (configuration not stated) | 0 | - | - | - | 0
COc1ccc(C2=Nc3ccccc3C2(O)CCN2C(=O)c3ccccc3C2=O)cc1 (configuration not stated) | 0 | - | - | - | 67.2
C/C(=N\NC(=O)c1cc(Cl)ccc1O)c1ccc(Br)s1 | 0 | 0 | 0 | 0 | 51.5
